According to ChEMBL document CHEMBL5653631, “A Potent and Selective ULK1 Inhibitor Suppresses Autophagy and Sensitizes Cancer Cells to Nutrient Stress” (iScience, 2018):
Blank lines part the entries; values can stand above or below the molecule they belong to.

Tests used:
[1] = target: T1, Discoidin domain-containing receptor 2 (Homo sapiens) (UniProt Q16832); experiment: Inhibition of human recombinant DDR2 at 500 nM related to control ULK1
T1 sequence (whole entry): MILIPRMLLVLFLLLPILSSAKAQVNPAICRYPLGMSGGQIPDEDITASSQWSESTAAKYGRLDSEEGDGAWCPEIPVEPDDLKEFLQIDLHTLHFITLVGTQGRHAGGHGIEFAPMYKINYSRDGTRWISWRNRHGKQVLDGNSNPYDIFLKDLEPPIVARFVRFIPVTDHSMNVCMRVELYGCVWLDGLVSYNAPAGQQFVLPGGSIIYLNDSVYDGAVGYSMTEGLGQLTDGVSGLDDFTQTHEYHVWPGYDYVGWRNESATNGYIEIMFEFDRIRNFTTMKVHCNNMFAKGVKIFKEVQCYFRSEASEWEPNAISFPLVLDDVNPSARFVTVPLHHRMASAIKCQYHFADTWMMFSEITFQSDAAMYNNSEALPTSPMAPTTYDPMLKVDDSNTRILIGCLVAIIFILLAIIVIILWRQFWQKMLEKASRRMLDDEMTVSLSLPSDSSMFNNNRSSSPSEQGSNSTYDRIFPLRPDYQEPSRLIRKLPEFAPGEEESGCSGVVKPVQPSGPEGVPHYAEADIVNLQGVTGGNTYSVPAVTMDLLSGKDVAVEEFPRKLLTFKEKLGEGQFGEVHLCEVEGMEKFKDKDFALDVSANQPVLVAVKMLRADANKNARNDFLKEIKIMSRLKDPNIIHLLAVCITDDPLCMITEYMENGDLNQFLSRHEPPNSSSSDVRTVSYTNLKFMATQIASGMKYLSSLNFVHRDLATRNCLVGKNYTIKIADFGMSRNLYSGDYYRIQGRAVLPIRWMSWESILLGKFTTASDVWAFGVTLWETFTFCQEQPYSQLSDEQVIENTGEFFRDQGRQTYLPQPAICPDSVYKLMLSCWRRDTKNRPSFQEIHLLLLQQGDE

[2] = target: T2, Mitogen-activated protein kinase 13 (Homo sapiens) (UniProt O15264); experiment: Inhibition of human recombinant p38delta at 500 nM related to control ULK1
T2 sequence (whole entry): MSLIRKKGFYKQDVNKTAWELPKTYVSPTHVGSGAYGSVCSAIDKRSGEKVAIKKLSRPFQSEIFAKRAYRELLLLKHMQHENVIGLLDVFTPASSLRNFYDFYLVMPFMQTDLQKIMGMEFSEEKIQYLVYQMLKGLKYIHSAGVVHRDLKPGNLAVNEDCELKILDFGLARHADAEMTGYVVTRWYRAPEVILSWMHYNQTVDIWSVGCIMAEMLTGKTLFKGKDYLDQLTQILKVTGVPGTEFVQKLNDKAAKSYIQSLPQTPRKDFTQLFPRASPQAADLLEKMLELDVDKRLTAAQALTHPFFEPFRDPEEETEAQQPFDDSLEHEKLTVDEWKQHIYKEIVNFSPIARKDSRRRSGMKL

[3] = target: Ribosomal protein S6 kinase alpha-5 (Homo sapiens) (UniProt O75582); experiment: Inhibition of human recombinant MSK1 at 15 nM in presence of ATP by radiometric assay relative to control
Chain of Ribosomal protein S6 kinase alpha-5 (Homo sapiens) (O75582 whole entry, looked up, canonical isoform): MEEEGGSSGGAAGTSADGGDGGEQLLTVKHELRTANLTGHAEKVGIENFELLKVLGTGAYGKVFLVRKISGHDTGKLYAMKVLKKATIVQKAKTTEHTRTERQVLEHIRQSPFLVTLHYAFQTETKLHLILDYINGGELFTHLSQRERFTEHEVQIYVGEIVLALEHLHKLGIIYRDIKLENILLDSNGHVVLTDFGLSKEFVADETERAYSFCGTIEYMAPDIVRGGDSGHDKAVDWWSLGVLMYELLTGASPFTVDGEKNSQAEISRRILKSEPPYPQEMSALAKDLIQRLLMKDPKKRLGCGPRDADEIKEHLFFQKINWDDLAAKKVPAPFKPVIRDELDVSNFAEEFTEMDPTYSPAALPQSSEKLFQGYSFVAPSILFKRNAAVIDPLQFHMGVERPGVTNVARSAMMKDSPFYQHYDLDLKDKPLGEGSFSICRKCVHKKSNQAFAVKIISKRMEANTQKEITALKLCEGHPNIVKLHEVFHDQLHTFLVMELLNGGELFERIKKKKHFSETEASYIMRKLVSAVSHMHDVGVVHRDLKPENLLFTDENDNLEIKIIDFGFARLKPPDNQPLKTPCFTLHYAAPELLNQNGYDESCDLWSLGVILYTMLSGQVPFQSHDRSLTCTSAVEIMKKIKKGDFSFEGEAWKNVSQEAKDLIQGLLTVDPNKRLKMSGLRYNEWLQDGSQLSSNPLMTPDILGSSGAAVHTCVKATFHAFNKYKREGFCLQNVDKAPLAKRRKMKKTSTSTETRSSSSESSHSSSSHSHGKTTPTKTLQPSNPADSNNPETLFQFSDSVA

[4] = target: T3, Phosphorylase b kinase gamma catalytic chain, liver/testis isoform (Homo sapiens) (UniProt P15735); experiment: Inhibition of human recombinant PHKg2 at 15 nM in presence of ATP by radiometric assay relative to control
T3 sequence (whole entry): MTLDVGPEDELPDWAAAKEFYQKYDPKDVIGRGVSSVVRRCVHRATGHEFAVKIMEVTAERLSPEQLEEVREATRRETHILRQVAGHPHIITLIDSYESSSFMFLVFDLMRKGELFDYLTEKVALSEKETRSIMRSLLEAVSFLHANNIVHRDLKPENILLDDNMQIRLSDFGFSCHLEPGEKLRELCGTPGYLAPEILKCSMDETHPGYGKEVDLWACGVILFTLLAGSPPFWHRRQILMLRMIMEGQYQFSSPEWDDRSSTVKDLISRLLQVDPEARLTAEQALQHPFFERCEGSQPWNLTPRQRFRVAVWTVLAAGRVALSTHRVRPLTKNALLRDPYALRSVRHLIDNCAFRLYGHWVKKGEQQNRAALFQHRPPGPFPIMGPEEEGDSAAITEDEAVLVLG

[5] = target: T4, Activin receptor type-1B (Homo sapiens) (UniProt P36896); experiment: Inhibition of human recombinant ALK4 at 40 nM related to control ULK1
T4 sequence (whole entry): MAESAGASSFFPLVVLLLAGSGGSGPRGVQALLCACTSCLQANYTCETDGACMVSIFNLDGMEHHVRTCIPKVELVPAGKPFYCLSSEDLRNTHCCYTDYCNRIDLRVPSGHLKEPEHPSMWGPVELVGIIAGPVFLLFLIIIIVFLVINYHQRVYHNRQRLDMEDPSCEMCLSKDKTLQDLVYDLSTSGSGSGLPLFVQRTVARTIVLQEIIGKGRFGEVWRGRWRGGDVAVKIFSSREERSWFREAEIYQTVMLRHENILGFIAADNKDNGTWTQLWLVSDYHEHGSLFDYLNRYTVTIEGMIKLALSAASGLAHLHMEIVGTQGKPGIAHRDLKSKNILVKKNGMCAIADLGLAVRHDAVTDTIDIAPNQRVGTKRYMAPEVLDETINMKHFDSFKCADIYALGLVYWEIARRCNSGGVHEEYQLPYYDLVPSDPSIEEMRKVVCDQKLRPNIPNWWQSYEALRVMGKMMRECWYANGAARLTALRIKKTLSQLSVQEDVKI
Summary of the method: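 Radiometric activity assays in a panel of 327 human recombinant kinases, each run in duplicate at one inhibitor concentration. Activity remaining is expressed as percent of vehicle control, and percent inhibition is calculated as 100% minus percent activity remaining.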

fold change (FC) [1]: 0
fold change (FC) [2]: 0.26
SMILES: CNC(=O)c1ccccc1Oc1nc(Nc2cc(OC)c(OC)c(OC)c2)ncc1Br

inhibition [3]: 2%
inhibition [4]: 9%
SMILES: CC(C)[C@H](NC(=O)c1cc(-c2cnn3cc(-c4ccc(OCCN5CCCCC5)cc4)cnc23)cs1)C(F)(F)F

fold change (FC) [5]: 0
SMILES: O=C(N[C@@H](C1CC1)C(F)(F)F)c1cc(-c2cnn3cc(-c4ccc(F)cc4)cnc23)cs1
